The text below walks through data of ChEMBL document CHEMBL3351301, “Synthesis of triazole Schiff bases: novel inhibitors of nucleotide pyrophosphatase/phosphodiesterase-1” (Bioorg Med Chem, 2014).

The source made the active and inactive calls. The rule behind the calls is not given here.

Test [1] in a line: Cytotoxicity against human PC3 cells. The test is classed as functional, cell-based. Conditions: PC-3.
The nature of test [2]: Inhibition of snake venom NPP1 using bis(p-nitrophenyl)phosphate preincubated for 30 mins by spectrophotometry. Also noted: species or system Serpentes. A digest of the protocol:
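Snake venom PDE1/NPP1 at 7.42 × 10^-4 units, dissolved in cold deionized water. Assay in 33 mM Tris-HCl pH 8.8 with 30 mM magnesium acetate cofactor. Preincubated 30 min at 37 °C, then started with 0.33 mM bis(p-nitrophenyl)phosphate (total). p-Nitrophenol release read at 410 nm. Initial rates taken as Vmax/min and % inhibition calculated against control. Triplicates; IC50 derived by enzyme-kinetics fitting.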

Test [3] deals with Carbonic anhydrase (Homo sapiens) (UniProt P00918+P43166+P00915+P07451+P23280+O43570+Q9ULX7+Q16790+P22748+Q8N1Q1+Q9Y2D0+P35218). Kind of test: Inhibition of carbonic anhydrase (unknown origin). The format is protein assay.

As to `COc1ccc(/C=N/n2cnnc2)cc1`, the IC50 (commonly the concentration that gives 50% inhibition) in test [1] is greater than 30 µM; in test [2], “Not Active”.
Take `Oc1ccc(/C=N/n2cnnc2)cc1`: the IC50 in test [1] is greater than 30 µM; in test [2], “Not Active”.
Take `CSc1ccc(/C=N/n2cnnc2)cc1`: the IC50 in test [1] was greater than 30 µM; in test [2], “Not Active”.
On to `Cc1ccc(O)c(/C=N/c2nnc[nH]2)c1`, for which the results for the IC50 in test [1] and in test [2] were greater than 30 µM and “Not Active”, respectively.
The matching figures for `COc1ccc(/C=N/n2cnnc2)cc1OC`: greater than 30 µM and “Not Active”.
As for `CCOc1ccc(/C=N/n2cnnc2)cc1`, the figures for the IC50 in test [1] and in test [2] were greater than 30 µM and “Not Active”, respectively.
On the same counts, the results for `Oc1cccc(/C=N/n2cnnc2)c1` are greater than 30 µM and “Not Active”.
The matching figures for `CCOc1ccc(/C=N/c2nnc[nH]2)c(O)c1`: greater than 30 µM and “Not Active”.
On to `Oc1cccc(/C=N/n2cnnc2)c1O`, for which the inhibition result in test [3] is “inactive”. Also, the IC50 in test [1] was greater than 30 µM; in test [2] (read-out: IC50) it was 153 µM.
For `O=[N+]([O-])c1ccc(/C=N/c2nnc[nH]2)cc1`, the IC50 is greater than 30 µM in test [1] and “Not Active” in test [2].
As to `COc1cccc(/C=N/c2nnc[nH]2)c1O`, the IC50 in test [1] is greater than 30 µM; in test [2], “Not Active”.
For the compound `CCOc1cccc(/C=N/n2cnnc2)c1O`, the IC50 in test [1] is greater than 30 µM; in test [2], “Not Active”.
On to `Oc1ccc(Br)cc1/C=N/n1cnnc1`, for which the IC50 was greater than 30 µM in test [1] and 405 µM in test [2] (read-out: IC50).
With `O=C(O)CN(CCN(CC(=O)O)CC(=O)O)CC(=O)O` [EDETIC ACID], the IC50 in test [2] (read-out: IC50) is 278 µM.
For the compound `Oc1ccc(Cl)cc1/C=N/n1cnnc1`, the inhibition entry in test [3] was “inactive”. The results for the IC50 in test [1] and in test [2] (read-out: IC50) were greater than 30 µM and 251 µM, respectively.
On to `CSc1ccc(/C=N/c2nnc[nH]2)cc1`, for which the IC50 in test [1] is greater than 30 µM; in test [2] it was “Not Active”.
As to `CN(C)c1ccc(/C=N/c2nnc[nH]2)cc1`, the inhibition result in test [3] was “inactive”. For the same compound, the results for the IC50 in test [1] and in test [2] (read-out: IC50) were greater than 30 µM and 132 µM, respectively.
For the compound `Oc1c(Br)cc(Br)cc1/C=N/c1nnc[nH]1`, the IC50 was greater than 30 µM in test [1] and “Not Active” in test [2].
`Oc1ccccc1/C=N/c1nnc[nH]1`: the IC50 was greater than 30 µM in test [1] and “Not Active” in test [2].
For the compound `COc1ccc(/C=N/c2nnc[nH]2)cc1OC`, the IC50 is greater than 30 µM in test [1] and “Not Active” in test [2].
On to `Oc1ccccc1/C=N/n1cnnc1`, for which the IC50 is greater than 30 µM in test [1] and “Not Active” in test [2].
As for `Brc1ccc(/C=N/n2cnnc2)cc1`, the IC50 in test [1] is greater than 30 µM; in test [2] (read-out: IC50), 823 µM.
In the case of `Oc1c(Cl)cc(Cl)cc1/C=N/c1nc[nH]n1`, the IC50 is greater than 30 µM in test [1] and “Not Active” in test [2].
Turning to `Oc1cc(O)c(/C=N/n2cnnc2)c(O)c1`, the 50% inhibitory concentration (IC50) was greater than 30 µM in test [1] and 1160 µM in test [2] (read-out: IC50).
As to `Clc1ccc(/C=N/c2nnc[nH]2)c(Cl)c1`, the results for the IC50 in test [1] and in test [2] were greater than 30 µM and “Not Active”, respectively.
With `COc1cccc(/C=N/n2cnnc2)c1O`, the IC50 in test [1] is greater than 30 µM; in test [2], “Not Active”.
